Target: T1, VapC1 (Haemophilus influenzae, UniProt Q4QNL7)
T1 sequence (Q4QNL7 1-134): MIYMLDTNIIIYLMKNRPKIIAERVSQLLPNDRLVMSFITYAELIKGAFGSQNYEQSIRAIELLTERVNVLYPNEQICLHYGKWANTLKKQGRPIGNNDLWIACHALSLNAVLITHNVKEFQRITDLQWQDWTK
Assay: Biochemical VapC1 ribonuclease activity assay
Design: species or system nontypeable Haemophilus influenzae
Procedure, shortened: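 Purified VapC1 (296 nM final) was preincubated with test compound, aurintricarboxylic acid positive control or DMSO for 30 min at room temperature in 1X RNaseAlert reaction buffer. Custom RNA substrate (5' Cy5, 3' Iowa Black RQ quencher; 100 nM final) was then added. Fluorescence (Ex 618, Em 671 nm) was read immediately and at 75 min. Activity was taken as the change between readings. Concentration-response used eleven concentrations.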

## Clc1ccc(C(c2ccc(Cl)cc2)n2cc[n+](C[C@@H](OCc3ccc(Cl)cc3Cl)c3ccc(Cl)cc3Cl)c2)cc1 [NCGC00015233]
  VapC1 inhibitor (result in words): confirmed VapC1 inhibtors
